From publication PMC3502708 (Journal of molecular biology, 2012)

Legend:
MORF PHD1/2 fingers [1] = biological target: T1, MORF PHD1/2 fingers (Homo sapiens, UniProt Q8WYB5); experiment: NMR titration; type: binding; settings: for Chemical shift changes / binding of MORF PHD1/2 by NMR (in words): 0.1 mM 15N-labeled PHD1/2, 298K
T1 sequence (Q8WYB5 211-329): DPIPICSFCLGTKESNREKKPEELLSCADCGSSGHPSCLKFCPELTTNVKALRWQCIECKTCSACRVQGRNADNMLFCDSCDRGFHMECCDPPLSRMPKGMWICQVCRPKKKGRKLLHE

[2] = tested on: endogenous H3K14ac / histone H3 in HEK293 cells; type: cell-based; settings: TSA 3 μM, 6 h prior to harvesting, Flag-N-MORF IP
Method in brief: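 HEK293 cells were seeded at 300,000 per 6 cm dish and lipofection-transfected with Flag-tagged MORF N-terminal constructs (aa 1–352, or aa 1–215 lacking PHD1/2). After about 48 h, cells were lysed in buffer with 150 mM KCl and immunoprecipitated on anti-Flag M2 agarose. Beads were washed extensively and eluted in 50 mM phosphoric acid. Blots were probed with anti-Flag, anti-H3K14ac and anti-H3. Where indicated, TSA (3 μM) was added to the medium 6 h before harvest.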

MOZ PHD1/2 fingers = MOZ PHD1/2 fingers (Homo sapiens, UniProt Q92794); experiment: Tryptophan fluorescence binding, MOZ PHD1/2; settings: as seen in NMR and fluorescence assays
ING5 PHD finger = settings: ref [13]; cited from earlier work
MORF PHD1/2 fingers [3] = biological target: T1, MORF PHD1/2 fingers; experiment: Tryptophan fluorescence binding, MORF PHD1/2; settings: 25 °C, H3un vs acetylated peptides
[4] = biological target: double PHD fingers of DPF3; settings: read-out: Kd, double PHD fingers of DPF3; ref [31]; cited from earlier work

Sequence of MOZ PHD1/2 fingers (Q92794 207-318): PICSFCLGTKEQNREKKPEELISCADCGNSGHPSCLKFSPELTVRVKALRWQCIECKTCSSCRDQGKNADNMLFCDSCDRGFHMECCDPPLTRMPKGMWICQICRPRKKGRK

CC(=O)NCCCC[C@H](N)C(=O)O [acetylated lysine amino acid, reference compound]
Chemical shift changes / binding of MORF PHD1/2 by NMR (in words) (MORF PHD1/2 fingers [1]; 1H,15N HSQC titration): lack of any significant resonance perturbations

CC(/C=C/C(=O)NO)=C\[C@@H](C)C(=O)c1ccc(N(C)C)cc1 [trichostatin A (TSA), trichostatin A, reference compound]
Effect on association of N-MORF with histone H3 [2]: enhanced the association of N-MORF with histone H3

H4 peptide (residues 1–23): H4 peptide (residues 1–23) [reference compound]
Chemical shift changes / binding of MORF PHD1/2 by NMR (in words) (MORF PHD1/2 fingers [1]; 1H,15N HSQC titration): unable to trigger chemical shift changes in MORF PHD1/2

H3 (3–10): peptide comprising amino acids Thr3-Ser10 but missing Ala1 and Arg2 (TKQTARKS)
Chemical shift changes of MORF PHD1/2 with 5-fold excess of peptide (in words) (MORF PHD1/2 fingers [1]; 1H,15N HSQC, 298K, 5-fold excess of H3 (3–10)): no changes in the NMR spectra of PHD1/2

C[C@H](N)C(=O)N[C@@H](CCCNC(=N)N)C(=O)N[C@H](C(=O)N[C@@H](CCCC[N+](C)(C)C)C(=O)N[C@@H](CCC(N)=O)C(=O)N[C@H](C(=O)N[C@@H](C)C(=O)N[C@@H](CCCNC(=N)N)C(=O)N[C@@H](CCCCN)C(=O)N[C@@H](CO)C(=O)N[C@H](C(=O)NCC(=O)O)[C@@H](C)O)[C@@H](C)O)[C@@H](C)O [H3K4me3]
Chemical shift changes / binding of MORF PHD1/2 by NMR (in words) (MORF PHD1/2 fingers [1]; 1H,15N HSQC titration): small changes in the NMR spectra of PHD1/2 | Affinity of MORF PHD1/2 relative to H3un or H3K9ac (MORF PHD1/2 fingers [1]; NMR titration, 298K): three orders of magnitude lower than affinity of this protein toward H3un or H3K9ac

H3un: peptide corresponding to amino acids 1–12 of unmodified histone H3 (NMR); length for fluorescence not printed
Affinity of MOZ PHD1/2 relative to H3K14ac and H3K9ac (MOZ PHD1/2 fingers): two to three fold weaker | Binding to ING5 PHD finger (in words) (ING5 PHD finger): does not associate with H3un | Affinity of MORF PHD1/2 relative to H3K9ac and H3K14ac (MORF PHD1/2 fingers [3]): two to three fold weaker | Kd [4]: 2000 nM | Binding of MORF PHD1/2 by NMR, short peptide (in words) (MORF PHD1/2 fingers [1]; 1H,15N HSQC titration, 298K, short peptide, amino acids 1–12): Substantial chemical shift changes

H3 peptide (amino acids 1–20): longer unmodified H3 peptide (amino acids 1–20)
Chemical shift changes / binding of MORF PHD1/2 by NMR (in words) (MORF PHD1/2 fingers [1]; 1H,15N HSQC titration): induced similar resonance perturbations
